# Assay outcomes deposited in PubChem by Broad Institute.
# Compounds with a hit are over-represented: about 3.2% of the library has one in this group of screens.
# Cneo AK release = Cryptococcus neoformans lysis via adenylate kinase release | C. neoformans lysis, adenylate kinase release luminescence, 4 h; normalised: neutral wells 0, clomiphene wells 100 | lysis activity, % at 15 µM | hit rate 0.2% among 360,000;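 active = mean lysis activity across replicates of at least 80%, whatever share of replicates individually reach that level; inactive = mean lysis activity below 80%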
#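 Assay system: log-phase C. neoformans yeast / Quantity: yeast cell density of 5 × 10^6 cells/mL / Medium: fresh YPD growth medium / Compound: single dose / Timing: static 4 h at 37 °C with compound, 1 h detection / Measured by: adenylate kinase release luminescence / Read-out: lysis from increased AK signal / Benchmarks: Clomiphene as positive lysis control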
# S100A4 MyoIIA = inhibitors of human S100A4 binding to myosin IIA peptide. S100A4/TAMRA-MyoIIA peptide fluorescence polarization. P26447. inhibition, % at 10.7 µM. AID 652163. hit rate 0.14% among 360,000;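 active = mean inhibition of at least 70% across replicates, with every replicate also reaching that level; inconclusive = mean inhibition reaches 70% but some replicates fall short; inactive = mean inhibition below 70%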
# Target sequence (P26447 whole entry, looked up): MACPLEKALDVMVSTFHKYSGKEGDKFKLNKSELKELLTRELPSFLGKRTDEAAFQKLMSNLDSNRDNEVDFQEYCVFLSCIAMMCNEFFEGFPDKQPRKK
#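 Test system: S100A4 monomer protein; Medium: HEPES pH 7.2 with CaCl2, KCl, NaCl, DTT, Triton; Probe or stimulus: TAMRA-labelled myosin IIA heavy-chain peptide probe, 5 nM; Doses: one dose per compound; Times: polarization read 5 min after assay mix addition, stable 5–60 min; Benchmarks: neutral control DMSO, positive control TFP.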
# AF4-AF9 inh = inhibitors of human MLL-AF4/AF9 interaction | AlphaScreen, biotin-AF4 peptide binding to FLAG-AF9 | inhibition, % at 10 µM | hit rate 0.47% among 350,000 | AID 651704;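 active = every replicate reaching a set inhibition limit, whatever the replicate mean, cut at about 25% in these data; inconclusive = mean inhibition reaches that limit but some replicates miss it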
# Target sequence (P42568 whole entry, looked up): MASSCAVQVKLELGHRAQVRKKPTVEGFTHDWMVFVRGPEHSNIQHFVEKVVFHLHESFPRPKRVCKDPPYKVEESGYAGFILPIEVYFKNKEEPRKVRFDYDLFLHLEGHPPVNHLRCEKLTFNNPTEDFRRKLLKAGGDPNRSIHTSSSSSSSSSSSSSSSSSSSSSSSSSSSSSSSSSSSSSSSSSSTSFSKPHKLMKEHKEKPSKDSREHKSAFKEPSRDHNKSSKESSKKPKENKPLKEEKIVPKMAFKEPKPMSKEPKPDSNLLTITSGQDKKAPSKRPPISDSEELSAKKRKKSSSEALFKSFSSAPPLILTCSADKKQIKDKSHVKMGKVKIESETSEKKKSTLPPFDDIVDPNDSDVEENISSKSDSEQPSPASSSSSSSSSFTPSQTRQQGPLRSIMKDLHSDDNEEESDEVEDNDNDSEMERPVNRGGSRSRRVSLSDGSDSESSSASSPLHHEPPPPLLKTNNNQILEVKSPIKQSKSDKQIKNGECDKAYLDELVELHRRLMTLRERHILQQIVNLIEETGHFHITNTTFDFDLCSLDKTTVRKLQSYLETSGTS
# DENV2 CPE = protects cells from dengue virus 2 cytopathic effect | DENV2-infected cells, cytopathic effect rescue, plate reader | CPE inhibition, % at 9.99 µM | hit rate 1.7% among 350,000; in the data active = CPE inhibition above about 20%, passing the limit was not always enough; inconclusive = no clear call, values can overlap the other calls; tested in BHK-21 cells
# PfHsp90 set2 = growth inhibition of yeast expressing Plasmodium Hsp90; S. cerevisiae expressing PfHsp90, BacTiter-Glo ATP, 48 h; yeast lacking PDR1 and PDR3 efflux regulators; inhibition, % at 9.4 µM; hit rate 0.32% among 310,000; AID 504621;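 active = every replicate shows inhibition above about 80%, whatever the replicate mean, limit read from the data; inconclusive = mean inhibition reaches the set limit but some replicate falls short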
# Ecoli rRNA inh = inhibitors of bacterial rRNA selective over humanized ribosomes | GFP signal change (wild-type ribosome), % (test concentration not listed) | hit rate 1.6% among 350,000 | E. coli WT GFP vs humanized-ribosome RFP mutants, fluorescence, 24 h; active compounds read low; DMSO median 0, no signal -100;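 active = significant combined selectivity score with lowered wild-type GFP, culture density cut under 30%, mutant RFP and density less affected; inactive = any of these conditions unmet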
# A number is an active result; n = inactive; u = inconclusive; x = no result shown; + = active, no number.
SMILES,Cneo AK release,S100A4 MyoIIA,AF4-AF9 inh,DENV2 CPE,PfHsp90 set2,Ecoli rRNA inh
Clc1ccc(C(Cn2ccnc2)OCc2csc3c(Cl)cccc23)c(Cl)c1 (stereo unspecified),n,n,n,n,86,x
CN(C)C(=O)[C@@H]1[C@@H](CO)[C@@H]2Cn3c(cccc3=O)[C@H]1N2CC1CC1,n,n,n,n,x,n
CCn1c(C)c(C(=O)O)c2cc(OC)ccc21,n,x,x,x,n,x
Cc1cc(OCc2ccc([N+](=O)[O-])cc2)c2c3c(c(=O)oc2c1)CCCC3,n,n,n,151,n,n
CN(C)c1ccc(-[n+]2c(-c3ccccc3)cc(-c3ccccc3)cc2-c2ccccc2)cc1,x,n,31,x,n,n
OC[C@@H]1Nc2ccc(C#Cc3cccnc3)cc2[C@@H]2NCC[C@H]12,x,x,x,x,x,n
CC=Cc1ccc2n(c1=O)C[C@@H]1[C@@H](CO)[C@H](C(=O)OC)[C@H]2N1CC1CCCCC1 (mixture of isomers),n,n,n,n,x,n
Clc1ccc(CCC(Cn2ccnc2)Sc2c(Cl)cccc2Cl)cc1 (stereo unspecified),n,n,n,n,88,n
COC(=O)[C@H]1[C@H](CO)[C@H]2Cn3c(ccc(-c4cccnc4)c3=O)[C@@H]1N2S(=O)(=O)c1ccccc1F,n,n,n,n,x,n
Fc1ccc(C(OCCN2CCN(CCCc3ccccc3)CC2)c2ccc(F)cc2)cc1,n,n,29,n,n,n
CC[C@H]1C=C(C(=O)N[C@@]2(C(=O)O)C[C@H]2CC)[C@H]2CCC(=O)[C@H]2C1,n,n,n,n,x,x
COC(=O)[C@H]1[C@H](CO)[C@H]2Cn3c(ccc(C4=CCCCC4)c3=O)[C@@H]1N2CC1CCCC1,n,n,n,n,x,n
CC(C)NC(=O)N1C[C@@H]2C(c3ccccc3)[C@H](C1)N2C (stereo partly specified),x,x,x,x,x,n
COc1ccc(CCn2c(O)c(C=NCCN3CCCCC3)c(=O)[nH]c2=O)cc1OC,n,x,x,x,n,x
O=C(CF)NC(NC(=S)Nc1cccc([N+](=O)[O-])c1)C(Cl)(Cl)Cl (stereo unspecified),x,n,n,n,n,n
Nc1c2c(nc3sc4c(c13)CCCCC4)CCCC2,n,n,n,n,n,-23
CC1(C)CN(S(=O)(=O)OCC(Cl)(Cl)Cl)C(=O)N1,n,n,n,n,n,n
Cc1ccc(N)c(C)c1,n,n,x,82,n,n
O=S(=O)(NC1CCCC1)OCC(Cl)(Cl)Cl,n,n,n,27,n,n
COc1cc(O)c2c(c1)/C=C/C[C@H](O)[C@H](O)C(=O)CCC[C@H](C)OC2=O,n,n,n,n,x,-25
O=C(Cc1cccnc1)N1CCCCN2[C@@H](CO)[C@H](c3ccc(/C=C/c4ccccc4)cc3)[C@@H]2C1,n,n,n,n,x,n
CCOC(=O)c1c(C)n(C(C)C)c2ccc(OC)cc12,n,n,n,n,n,-28
COC1CCC(OC2CC(C3(C)CCC4(CC(O)C(C)C(C(C)/C=C(\C)C(=O)C(C)CC(C)C(=O)O)O4)O3)OC3(OC(C4OC(O)(CO)C(C)CC4C)CC3C)C2C)OC1C (stereo unspecified),x,n,n,n,106,x
COC(=O)[C@@H]1[C@@H](CO)[C@@H]2Cn3c(ccc(C4=CCCCC4)c3=O)[C@H]1N2Cc1cccnc1,n,n,n,n,x,n
CS(=O)(=O)N1CC2NC(C1)C2c1ccc(Br)cc1 (stereo unspecified),x,x,x,x,x,n
SMILES,Cneo AK release,S100A4 MyoIIA,AF4-AF9 inh,DENV2 CPE,PfHsp90 set2,Ecoli rRNA inh
CN1CCN(Cc2ccc3ccccc3c2)CC1,n,n,n,n,n,n
CC(C)(C)n1cc(C(=O)c2ccccc2)cc1-c1ccccc1,n,n,n,36,n,n
COC(=O)[C@@H]1[C@@H](CO)[C@@H]2Cn3c(ccc(-c4ccccc4F)c3=O)[C@H]1N2Cc1ccccc1,n,n,n,n,x,n
CN1[C@@H]2c3cccc(=O)n3C[C@H]1[C@H](CO)[C@H]2C(=O)NCC1CC1,n,n,n,n,x,n
Cc1cc(OCc2nn[nH]n2)c2c3c(c(=O)oc2c1)CCCC3,x,x,x,x,n,x
Cc1ccc(NP(=O)(Oc2ccccc2F)Oc2ccccc2F)cc1,n,x,x,x,n,x
O=C1NC(=S)NC(=O)C1=Cc1ccc(Br)s1,n,n,n,n,123,n
O=[N+]([O-])c1ccc(N2CCCCCC2)c2nonc12,n,u,n,n,n,n
NP(=O)(OCCCc1ccccc1)Oc1ccc(Cl)cc1 (stereo unspecified),n,n,n,20,n,n
CC(=O)N1[C@@H]2Cn3c(ccc(-c4cccc(C(=O)N(C)C)c4)c3=O)[C@H]1[C@@H](C(=O)O)[C@@H]2CO,x,x,x,x,x,n
CCC(C)c1cnc(CC(C)C)c(=O)n1O (stereo unspecified),n,n,n,59,x,n
CN(c1ccc(O)cc1)c1ccc([N+](=O)[O-])c2nonc12,n,n,27,n,x,n
O=c1[nH]c(=O)n(Cc2ccc(F)cc2)c(O)c1/C=N/Nc1ccccc1,x,n,u,34,n,n
O=C1NC2C(=CC(O)C(O)C2O)c2cc3c(c(O)c21)OCO3 (stereo unspecified),x,n,n,88,n,n
Cc1nc2ccccc2c(=O)n1-c1ccc(Br)cn1,n,n,n,n,n,n
CC(C)(Cl)[N+](=O)[O-],n,n,x,130,n,n
COc1ccccc1N1CCN(CCc2c[nH]c3cc4c(cc23)OCO4)CC1,x,n,30,n,n,n
Cn1c(NN=O)nc2ccccc21,x,n,n,n,n,-23
CC/C=C/CC(=O)N[C@@H](c1ccccc1)[C@@H](O)C(=O)O[C@H]1C[C@@]2(O)[C@@H](OC(=O)c3ccccc3)C3[C@](C)(C(=O)[C@H](OC(C)=O)C(=C1C)C2(C)C)[C@@H](O)C[C@H]1OC[C@@]31OC(C)=O (stereo partly specified),n,n,n,28,n,n
CN(C)C(=S)SSC(=S)N(C)C,n,n,n,n,108,n
Cc1ccccc1N,n,n,x,n,n,n
COC(=O)[C@H]1[C@H](CO)[C@H]2Cn3c(ccc(-c4cncnc4)c3=O)[C@@H]1N2S(=O)(=O)c1ccccc1C,n,n,n,n,x,n
c1ccc(-c2cc(-c3ccccc3)[n+](-c3ccccc3)c(-c3ccccc3)c2)cc1,n,n,n,n,n,n
COc1ccc(NC(=S)NC(NC(=O)CF)C(Cl)(Cl)Cl)cc1[N+](=O)[O-] (stereo unspecified),n,n,n,n,n,-22
CC(C)NC(=O)N1C[C@@H]2C(c3ccc(Br)cc3)[C@H](C1)N2C (stereo partly specified),x,x,x,x,x,n
